Results published in article PMC4703045 (Chemistry & biology, 2015).

Columns and labels:
[1] = tested on: PKG Iβ; assay: PKG Iβ kinase activation assay; assay type: biochemical; conditions: Ni-IMAC-purified PKG Iβ, over basal activity (Figure S1B)
[2] = tested on: KCa1.1 channel; assay: KCa1.1 channel open probability; assay type: biochemical, rat; conditions: 500 nM Ca2+
Outline: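 Inside-out patches excised from enzymatically dispersed cerebral artery smooth muscle cells. Bath (cytosolic face), mM: 140 KCl, 2 MgCl2, 0.1 Mg-ATP, 10 HEPES pH 7.3, 3 EGTA, CaCl2 to 500 nM. Pipette, mM: 120 NaCl, 20 KCl, 2 MgCl2, 1 CaCl2, 10 HEPES pH 7.4. […] NPo normalised to control patches; mean ± SEM.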

[3] = Secondary structure by circular dichroism spectroscopy; assay type: physicochemical; conditions: 10 µM peptide in 10 mM PBS pH=7.4, 22°C, 260 to 190 nm
Outline: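 CD spectra at 22°C in a 2 mm cuvette, with 10 µM peptide in 10 mM PBS pH 7.4. Scanned 260–190 nm at 0.5 nm intervals with 2 s integration and 100 nm/min. Ten accumulations were averaged per peptide, and output was given as mean residue ellipticity (mdeg × cm2/dmol × residue).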

[4] = target: T1, PKG Iα (Bos taurus, UniProt P00516); assay: PKG Iα kinase activation, γ32P-ATP incorporation assay with W15 substrate; assay type: biochemical; conditions: for activation of PKG Iα (in words): absence of cGMP, 15 min pre-incubation at 30°C
T1 sequence (P00516 1-671): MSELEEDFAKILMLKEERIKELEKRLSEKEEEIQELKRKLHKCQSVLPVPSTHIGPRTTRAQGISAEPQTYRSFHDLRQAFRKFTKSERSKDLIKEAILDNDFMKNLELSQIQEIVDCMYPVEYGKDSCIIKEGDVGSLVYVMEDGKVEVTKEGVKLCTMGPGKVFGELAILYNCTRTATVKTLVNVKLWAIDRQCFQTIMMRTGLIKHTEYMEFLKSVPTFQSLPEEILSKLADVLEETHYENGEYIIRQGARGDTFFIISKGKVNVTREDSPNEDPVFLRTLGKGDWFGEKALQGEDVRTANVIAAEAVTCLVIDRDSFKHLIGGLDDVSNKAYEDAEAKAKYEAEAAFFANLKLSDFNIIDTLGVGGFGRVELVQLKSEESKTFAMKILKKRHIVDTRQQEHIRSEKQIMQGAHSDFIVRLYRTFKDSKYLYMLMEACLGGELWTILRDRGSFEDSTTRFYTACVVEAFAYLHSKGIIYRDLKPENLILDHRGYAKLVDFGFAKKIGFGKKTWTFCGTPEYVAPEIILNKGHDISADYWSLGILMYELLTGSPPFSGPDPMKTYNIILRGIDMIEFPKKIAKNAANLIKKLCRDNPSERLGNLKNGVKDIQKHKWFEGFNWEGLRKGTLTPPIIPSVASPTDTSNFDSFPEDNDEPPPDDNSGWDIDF

[5] = tested on: endothelium-denuded posterior cerebral arteries; assay type: cell-based, rat; conditions: paxilline 1 µM; endothelium-denuded control PCAs without S1.5
[6] = tested on: posterior cerebral arteries with intact endothelium; assay type: cell-based, rat; conditions: control PCAs with intact endothelium, without S1.5
[7] = target: cGMP-dependent protein kinase Iα (UniProt P00516)
[8] = target: cGMP-dependent protein kinase Iα (UniProt P00516); remark: listed apart in the source

Molecule: Nc1nc2c(ncn2[C@@H]2O[C@@H]3COP(=O)(O)O[C@H]3[C@H]2O)c(=O)[nH]1 [cGMP, cyclic guanosine-3’,5’-monophosphate]
- increase in activity under saturating quantities of cGMP [1]: 15 fold
- change in KCa1.1 open probability (NPo) ([2]; 50 nM cGMP with recombinant PKG Iα in bath solution): no significant change
- increase of KCa1.1 NPo above the control ([2]; 5 µM cGMP (saturating) with PKG Iα, p<0.002): eight

Molecule: Ac-ALKSENYADKVEFKDAKYEASALANEFADA-NH2 [S1.7]
- helicity (secondary structure by CD) [3]: found to not be helical
- activation of PKG Iα (in words) [4]: did not activate the kinase

Molecule: Ac-DAEAKAKYEAEAAFFANLKLSD-NH2 [S1.10]
- EC50 [4]: 45 ± 4 µM

Molecule: Ac-AEAKAKYEAEAAFFANLKLSD-NH2 [S1.11]
- activation of PKG Iα (in words) [4]: complete loss of activity

Molecule: Ac-NKAYEDAEAKAKYEAEAAFFANLKLSD-NH2 [S1.4]
- EC50 [4]: 12 ± 1 µM

Molecule: CC(C)(O)[C@H]1O[C@H]2CC[C@@]3(C)[C@@](O)(CC[C@H]4Cc5c([nH]c6ccccc56)[C@@]43C)C2=CC1=O [paxilline]
- additional constriction on paxilline in control arteries [5]: 5%
- paxilline-induced constriction in control arteries [6]: 4%

Molecule: Ac-DVSNKAYEDAEAKAKYEAEAAFFANLKLSD-NH2 [S1.1]
- EC50 [4]: 35 ± 4 µM
- activation of PKG Iα (in words) [4]: robust and cooperative activation
- effect on KM for the substrate peptide W15 ([4]; control experiment (Figure S4)): did not affect the KM
- increase of KCa1.1 channel activity (NPo) versus control ([2]; 100 µM peptide pre-incubated with PKG Iα, +10mV, p<0.05): 6 fold

Molecule: Ac-DVSNKAYEDAEAKAKYEAEAAFFANLK-NH2 [S1.2]
- EC50 [4]: 35 ± 4 µM

Molecule: Ac-DVSNKAYEDAEAKAKYEAEAAAAANLKLSD-NH2 [S1.6]
- helicity (secondary structure by CD) [3]: increased degree of helicity
- activation of PKG Iα (in words) [4]: equivalent to removal of the entire knob

Molecule: Ac-DVSNKAYEDAEAKAKYEAEAA-NH2 [S1.3]
- helicity (secondary structure by CD) [3]: helicity was compromised but not completely lost
- activation of PKG Iα (in words) [4]: completely abolished kinase activity

Molecule: Ac-EDAEAKAKYEAEAAFFANLKLSD-NH2 [S1.9]
- EC50 [4]: 43 ± 5 µM

Molecule: Ac-DVSNKAYEDAEAKAKYEAEAAFFANLK-NH2 [S1.2]
- maximal efficacy of activation of PKG Iα kinase activity [7]: 60 % of maximum

Molecule: Ac-NKAYEDAEAKAKYEAEAAFFANLKLSD-NH2 [S1.4]
- maximal velocity of PKG Iα kinase activity with the peptide [8]: 80%
